Data: ChEMBL document CHEMBL3576824, “Phenolic diterpenoid derivatives as anti-influenza a virus agents” (ACS Med Chem Lett, 2015)
Calls of active or inactive are those of the source.

How the values were obtained:
[1] = Cytotoxicity against MDCK cells assessed as reduction of cell viability; type: cell-based, Canis lupus familiaris; details: dog
Procedure, shortened: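 Uninfected MDCK cells. CC50 is the concentration (μM) that reduced cell viability by 50%.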

Influenza A virus [2] = experiment: Antiviral activity against oseltamivir-sensitive Influenza A virus (A/Hong Kong/8/68(H3N2)) infected in MDCK cells assessed as protection against virus-induced cytocidal effect at 20 uM after 48 hrs by CellTiter-Glo assay relative to control; type: functional
Procedure, shortened: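 Same cytocidal protection assay in MDCK cells with H3N2 virus, tested at concentrations up to 20 μM. The read-out is the percent inhibition of viral cytocidal effect, with 50% used as the threshold.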

[3] = Metabolic stability in human plasma assessed as compound remaining at 1 uM after 10 mins by reverse phase HPLC analysis; type: ADME, cell-free; details: read-out: Stability
Procedure, shortened: (§1)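 Compound incubated in 80% human plasma at 37 °C for varying times. Initial and remaining parent compound were quantified by reverse-phase HPLC. Benfluorex served as control. Data are averages of duplicate experiments.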

[4] = Metabolic stability in human plasma assessed as compound remaining at 1 uM after 2 hrs by reverse phase HPLC analysis; type: ADME, cell-free; details: read-out: Stability; procedure, shortened: as §1
Influenza A virus [5] = experiment: Antiviral activity against oseltamivir-sensitive Influenza A virus (A/Hong Kong/8/68(H3N2)) assessed as inhibition of viral infectivity in MDCK cells at 10 uM after 6 hrs by FITC conjugated anti-NP antibodies/DAPI staining-based confocal microscopic analysis; type: functional, organism-based
Procedure, shortened: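 MDCK cells were infected at MOI = 1 in the presence of 10 μM compound for 6 h. Infected cells were stained with FITC-conjugated anti-NP antibody, with DAPI as nuclear stain, and imaged by confocal microscopy. Infected cells without compound served as control.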

SMILES	CC50 [1] [µM]	Activity (Influenza A virus [2]) [%]	remaining at 10 min, 1 µM [3] [%]	remaining at 2 h, 1 µM [4] [%]	inhibition (Influenza A virus [5])
COC(=O)[C@@]1(C)CCC[C@]2(C)c3cc(OC)ccc3C(=O)C[C@@H]12	> 40	<50			
C[C@]1(C(=O)O)CCC[C@]2(C)c3cc(OC(=O)CCC(=O)O)ccc3CC[C@@H]12	> 40	<50			
COC(=O)[C@@]1(C)CCC[C@]2(C)c3cc(OC(=O)C(C)C)ccc3CC[C@@H]12	> 40	<50			
C=CC(=O)Oc1ccc2c(c1)[C@@]1(C)CCC[C@](C)(C(=O)OCc3ccccc3)[C@@H]1CC2	> 40	<50			
COC(=O)[C@@]1(C)CCC[C@]2(C)c3cc(OC(C)=O)ccc3CC[C@@H]12	> 40	<50	30		
COC(=O)[C@@]1(C)CCC[C@]2(C)c3cc(OC(=O)CCCC(=O)O)ccc3CC[C@@H]12	> 40	<50			
COC(=O)[C@@]1(C)CCC[C@]2(C)c3cc(O)ccc3CC[C@@H]12	> 40	<50		86	
COC(=O)[C@@]1(C)CCC[C@]2(C)c3cc(OC(=O)CCBr)ccc3CC[C@@H]12	> 40	<50			Active
C=CC(=O)Oc1ccc2c(c1)[C@@]1(C)CCC[C@](C)(C(=O)OC)[C@@H]1CC2	> 40	<50			
COC(=O)[C@@]1(C)CCC[C@]2(C)c3cc(OC)ccc3CC[C@@H]12	> 40	<50			
C=CC(=O)Oc1ccc2c(c1)[C@@]1(C)CCC[C@](C)(C(=O)NC)[C@@H]1CC2	> 40	<50			
COC(=O)[C@@]1(C)CCC[C@]2(C)c3cc(OC(=O)C4CC4)ccc3CC[C@@H]12	> 40	<50			
COC(=O)[C@@]1(C)CCC[C@]2(C)c3cc(OC(=O)CCCCBr)ccc3CC[C@@H]12	> 40	<50			
C[C@]1(C(=O)OCc2ccccc2)CCC[C@]2(C)c3cc(OCCC(=O)O)ccc3CC[C@@H]12	> 40	<50			
C[C@]1(C(=O)OCc2ccccc2)CCC[C@]2(C)c3cc(OC(=O)CCC(=O)O)ccc3CC[C@@H]12	> 40	<50			
COC(=O)[C@@]1(C)CCC[C@]2(C)c3cc(OC(=O)CCCBr)ccc3CC[C@@H]12	> 40	<50			
CC(C)c1c(O)ccc2c1CC[C@H]1C(C)(C)CCC[C@]21C [TOTAROL]	21	<50			
CNC(=O)[C@@]1(C)CCC[C@]2(C)c3cc(O)ccc3CC[C@@H]12	> 40	<50			
COC(=O)[C@@]1(C)CCC[C@]2(C)c3cc(OC(=O)CCCCCBr)ccc3CC[C@@H]12	> 40	<50			
COC(=O)[C@@]1(C)CCC[C@]2(C)c3cc(OC(=O)C(C)F)ccc3CC[C@@H]12 (stereo partly specified)	> 40	<50			
C[C@]1(C(=O)OCc2ccccc2)CCC[C@]2(C)c3cc(O)ccc3CC[C@@H]12	> 40	<50			
COC(=O)[C@@]1(C)CCC[C@]2(C)c3cc(OCCC(=O)O)ccc3CC[C@@H]12	> 40	<50			
COC(=O)[C@@]1(C)CCC[C@]2(C)c3cc(OC(=O)CCC(=O)O)ccc3CC[C@@H]12	> 40	<50			
C[C@]1(C(=O)O)CCC[C@]2(C)c3cc(O)ccc3CC[C@@H]12 [PODOCARIC ACID]	91.2	<50			
